From the EternaBench riboswitch data

Test system: MS2 coat protein
Test: apparent Kd, MS2 coat protein; higher = weaker binding; RNA-MaP array; FMN 200 µM where present
Outline: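 The apparent Kd is reported as the median of filtered per-cluster binding-curve fits. To get these curves, designs transcribed by stalled E. coli RNA polymerase on Illumina sequencing-chip clusters were titrated with SNAP-549-labelled MS2 coat protein from 0.7 or 1.5 nM, doubling to 3 µM. Titrations were run without and then with constant ligand in 100 mM Tris-HCl pH 7.5, 80 mM KCl, 4 mM MgCl2, BSA, DTT, yeast tRNA and Tween-20, and green signal was normalised to red-channel RNA signal and control-cluster median Fmax.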

[1] = designed as: ON switch for flavin mononucleotide, no ligand
[2] = ligand present: flavin mononucleotide, designed as: ON switch for flavin mononucleotide
[3] = designed as: OFF switch for flavin mononucleotide, no ligand
[4] = ligand present: flavin mononucleotide, designed as: OFF switch for flavin mononucleotide

Sequence | apparent Kd [1] [nM] | apparent Kd [2] [nM] | apparent Kd [3] [nM] | apparent Kd [4] [nM]
UUCGACGUCGUAGGAUAUGUAGGAUAUUCCUACAUGAGGAUCACCCAUGUUGACAUGGAAGAAGGACAGAAGGACGAUGUCCAU | 301 | 6.4 |  | 
CGUAUCGUAAGAGGAUAUAUGAGUCCUACAUGAGGAUCACCCAUGUAGGUGAUCUAACGAGAUUAGUAGAAGGCUUACGAUACG | 14.3 | 7.96 |  | 
AUAGCAUACCGAGGAUAUUCAUAUAAUAAAUAAACAUGAGGAUCACCCAUGUGGCGAAAGCCUAGGGAGAAGGCGGAAUGCUAC | 225 | 25.3 |  | 
GUGUACGGAGGAUAUAUAUGGGCAGGCUGACCUGCAGCUUCACAUGAGGAUCACCCAUGUAGAAGGCUGUGCAC |  |  | 31.6 | 132
AGCUGUGGCCGAGGAUAUCUAAAUUCUUAAAACGAAAUAUAAUCGAACAUGAGGAUCACCCAUGUAGAGAAGGCGGUCUCAGCA |  |  | 19.8 | 20.7
UGUCGGAGCAGAGGAUAUUACAUGAGGAUCACCCAUGUAUGAACCAAUAGCUGGAAACAGCAAUGUAAGAAGGCUGCUACGACA |  |  | 12.2 | 153
GGCUACGUUUCGUAGCAGCUAGGUGAGGAUAUUCAAUUUUUCACAUGAGGAUCACCCAUGUAUGUGAAGAAGGCGCCUAGAAAG | 12.6 | 4.85 |  | 
AGCGUACAAGCUAACAUGAGGAUCACCCAUGUGGACUCAUGCGAGGAUAUCGGGAAGGAGGAUUCCGAGAAGGUGCGGUGAGCC | 148 | 38.1 |  | 
AAGUGGUUUAUAUAUUUAGAUAUCAGAAGGCGUGACAUGAGGAUCACCCAUGUGGACUAACAUGACGAGGAUAUGACUAAUUGU |  |  | 30.4 | 39.8
UGGAUCAUCGGAGGAUAUCAUGUAAAUACAUGAGGAUCACCCAUGUCGAUGGAGACAUCGGAGAUUGAGAAGGCCGAUGAUCCU | 437 | 25.7 |  | 
GGACAUUUACAGAAGGGCAAAUUUUAUAGUGAAUAUUUAGUUCUGAUUUGCAGGAUAUGUGGAACAUGAGGAUCACCCAUGUCC | 13.8 | 6.71 |  | 
GGUGCUCAAAGAGUACCAAUACGAACAUGAGGAUCACCCAUGUAGGAUAUGCUACUCAAAGAGUAGCAGAAGGACAUGUGCCUA |  |  | 16.4 | 116
CUUAUGUGAGGAUAUCAGUAGUGAUACGAUAGUAUUACUGCUGAGAAGGCACAUGAGGAUCACCCAUGUUCCUC |  |  | 117 | 422
GAUUACAUGAGGAUCACCCAUGUACAGGUGAUUCUCGGUACGAGAAGGGCGGAGGGUCACCACACGCAGGAUAUCGAGCAAAGG |  |  | 231 | 65.4
AACAGUGCUAAUAAAUAAGAUCUACAUGAGGAUCACCCAUGUAAGGAUAUCGUCAGGAAUACUGACGAGAAGGUACAUGCACUG |  |  | 15 | 25.9
GGUCCAGCAUGAGGAUAUGGCACCUUAUUGGUGCCAGAAGGCAUGUCUAUAGACAUGAGGAUCACCCAUGUAAUAAAUUGGACC |  | 43.2 |  | 
CUGUGAUGGAUCCAGAAUUACAACAUGAGGAUCACCCAUGUGCAGGAUAUCGGGUUGAUAGGCGCCGAGAAGGGUAUAGUCACG |  |  | 132 | 132
GCUGUGGCAUGAGGAUAUGGACAGCUUUGCUGUCCAGAAGGCAUGUCAAUAGACAUGAGGAUCACCCAUGUAGUUAACACAGCA | 498 | 39.4 |  | 

Sequence | apparent Kd [1] [nM] | apparent Kd [2] [nM] | apparent Kd [3] [nM] | apparent Kd [4] [nM]
UGACGAGUAGGAUAUUGGACUUGCGACAUGAGGAUCACCCAUGUGACGUCAACGUGGCACCAAGAAGGGCUACGUC |  |  | 68.1 | 46.9
AAUAUAGAGCUGGAAUAAAACCUCACAUGAGGAUCACCCAUGUAGGAUAUCAGCACGAUAAGUGCUGAGAAGGACAUCCAGCUC |  |  | 15.6 | 17.9
AAUUGAAACGUAGGAUAUCGCAAAGAUCUAGAACGAGAAGGACGUACAUGAGGAUCACCCAUGUUAAAUGGUGAAGAUUAGAUG |  |  | 768 | 916
GUCAGCUCGUGAGGAUAUACAACACUGAUUCGGCAGUGUAUUAAGAUCACAUGAGGAUCACCCAUGUAGAAGGCACGAGCUGAU |  |  | 17.2 | 275
GUUUUCGCAUGAGGAUAUGCUCGCAUUUCAAGAGCAGAAGGUAUGUCUAUAGACAUGAGGAUCACCCAUGUAUUUAACUUUGAA | 232 | 44.5 |  | 
AGAUGGCGAGGAUAUACAUGAGGAUCACCCAUGUGAAGAUAAAUAGUGAGGAAGAAAAGUAGAAGGCGCUGUCA |  |  | 77.5 | 447
UAUAUGUCAGGAUAUCGAUUGGAACGGAAUUCGGUUCUGGUUGAGAAGGGACAUGAGGAUCACCCAUGUUUUUC |  |  | 36.2 | 222
AGAUAACACCAGAAGGACAUGAGGAUCACCCAUGUAGGAUAUGGGCAUCACUCGAGAAAGAUACGACCAAAGGGACACGCGGUC | 124 | 9.97 |  | 
AAGGCAAUGUCAUGCCCACCGGACAGAAGGCAAUGUGGGCAGCCCGACAUGAGGAUCACCCAUGUUGAGGAUAUGUCCCGUCCU |  |  | 2.72 | 2.85
AAGAAAGAAACGUAGGAUAUCAAGAAUAUAACAUGAGGAUCACCCAUGUAAAUACGAAAGUAUAAUGAGAAGGAUGGAUGAUCUUC | 102 | 83.4 |  | 
CAAUAUAGCACAGGAUAUGUCUCGUUUACAUGAGGAUCACCCAUGUCCGAAACAGAAGGGUGACCCGAUAUAGGACGUUGGGUG | 121 | 28.9 |  | 
CGCAACUCAGAUCUUUUUAACAUGAGGAUCACCCAUGUAUUGAGAAGGAGGAAGAAGAGAGAUUCCUAGGAUAUCAGAGUUGCG |  |  | 5.4 | 6.14
CUCUUGUCAGGAUAUGCUGCUCGUCACGAAAGUGAUGAGUAGCAGAAGGGACAUGAGGAUCACCCAUGUAAAUA |  |  | 53.7 | 17.5
UUAUUUAGGUAGGAUAUCGAUAUUAAUUAUUAUCGAGAAGGGUCUACAUGAGGAUCACCCAUGUUAGCAUGUAU |  |  | 28.1 | 29.9
UUACGUCCCGUUUACAUGAGGAUCACCCAUGUCGAAAGAGCGUAGGAUAUGCUACCUAGUUGGUAGCAGAAGGAUGCAACGUCG | 25.2 | 37.5 |  | 
GGUGCGUCUGUGAGGAUAUGCUGGUCCUUGGCUCGGCAGAAGGCACAUGAGGAUCACCCAUGUGGUGUCGUGCC |  |  | 18.5 | 34.6
UGCUACGUUUCGUAGCAGCUAGGUGAGGAUAUUCAAUUUUUCACAUGAGGAUCACCCAUGUAUGUGAAGAAGGCGCCUAGAAAG | 12.3 | 5.26 |  | 
CUAGACUGAUCAGGAUAUCAUCGCGUGGUGUAUCCCUGUGAUUACAUGAGGAUCACCCAUGUGCAUGAGAAGGGAUUACUAUGU |  |  | 54.7 | 30
